The source of these data is ChEMBL document CHEMBL1154137, “Monodictyochromes A and B, dimeric xanthone derivatives from the marine algicolous fungus Monodictys putredinis” (J Nat Prod, 2008).

Data set [1] is described as follows: Antioxidant activity assessed as AAPH radical scavenging activity. It is filed as functional. An outline of the steps:
(§1)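 Oxygen radical absorbance capacity (ORAC) assay. AAPH generates peroxyl radicals, and trolox, the water-soluble vitamin E analogue, serves as reference. Compounds tested at 1 µM.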

Data set [2] is described as follows: Inhibition of CYP1A in beta-naphthoflavone-stimulated rat […] cells assessed as dealkylation of 3-cyano-7-ethoxycoumarin to 3-cyano-7-hydroxyciumarin. It is filed as ADME, cell-based. To be noted: for pIC50: Rattus norvegicus; for Activity: rat. The procedure, abridged:
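Rat hepatoma H4IIE cells induced with β-naphthoflavone, then homogenised. CYP1A activity measured as dealkylation of 3-cyano-7-ethoxycoumarin to fluorescent 3-cyano-7-hydroxycoumarin, over a dose range. α-Naphthoflavone serves as positive control. IC50 is given as mean ± SD, n = 3.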

Data set [3] can be described thus: Cytotoxicity against mouse Hepa-1c1c7 cells by MTT assay. Format: cell-based. In general terms: Tetrazolium assays rely on reduction of a dye to a coloured formazan, in cell work by metabolically active cells.
The target in the next data set is T1, Aromatase (Homo sapiens, UniProt P11511).
T1 sequence (P11511 whole entry): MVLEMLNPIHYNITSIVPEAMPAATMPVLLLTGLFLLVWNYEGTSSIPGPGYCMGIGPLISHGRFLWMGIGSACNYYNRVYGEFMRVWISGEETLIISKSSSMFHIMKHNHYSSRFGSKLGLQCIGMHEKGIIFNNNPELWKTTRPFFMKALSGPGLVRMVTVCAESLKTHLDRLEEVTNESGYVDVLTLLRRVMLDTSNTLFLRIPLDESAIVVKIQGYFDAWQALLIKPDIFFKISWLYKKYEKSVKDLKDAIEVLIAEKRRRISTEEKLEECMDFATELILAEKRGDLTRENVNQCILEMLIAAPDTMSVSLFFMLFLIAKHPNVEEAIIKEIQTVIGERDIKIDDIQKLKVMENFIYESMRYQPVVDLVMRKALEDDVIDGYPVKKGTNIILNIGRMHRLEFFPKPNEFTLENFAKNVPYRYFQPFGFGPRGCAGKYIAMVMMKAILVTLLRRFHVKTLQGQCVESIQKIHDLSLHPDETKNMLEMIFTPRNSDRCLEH
Put plainly: Inhibition of human recombinant aromatase. To be noted: for Activity: human. An outline of the steps:
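Human recombinant CYP19 (aromatase) with O-benzylfluorescein benzyl ester (DBF) as substrate.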

A short description of data set [4]: Antioxidant activity assessed as superoxide anion radical scavenging activity up to 50 uM. It is filed as functional. An outline of the steps:
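Superoxide anion radicals generated by xanthine oxidase oxidising hypoxanthine to uric acid. Scavenging tested at concentrations up to 50 µM.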

Data set [5] can be described thus: Antioxidant activity assessed as AAPH radical scavenging activity at 1 uM. It is filed as functional. An outline of the steps:
as §1

Another data set has as its system Priestia megaterium. Put plainly: Antibacterial activity against Bacillus megaterium at 1 mg/ml by agar diffusion assay. It is filed as functional, organism-based. An outline of the steps: (§2)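 Agar diffusion assay with test solution at 1 mg/mL. Organisms: bacteria Bacillus megaterium and Escherichia coli; fungi Microbotryum violaceum, Eurotium rubrum and Mycotypha microspora; green microalga Chlorella fusca.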
On the technique in general: A growth-free zone around the sample is the usual read-out of agar diffusion tests.

The next data set deals with Escherichia coli. Put plainly: Antibacterial activity against Escherichia coli at 1 mg/ml by agar diffusion assay. Format: functional, organism-based. An outline of the steps: as §2
In a further data set the test system is Microbotryum violaceum. Description: Antifungal activity against Microbotryum violaceum at 1 mg/ml by agar diffusion assay. Format: functional, organism-based. The procedure, abridged: as §2
In another data set the test system is Aspergillus ruber. Description: Antifungal activity against Eurotium rubrum at 1 mg/ml by agar diffusion assay. It is filed as functional, organism-based. The procedure, abridged: as §2
Another data set concerns Mycotypha microspora. Put plainly: Antifungal activity against Mycotypha microspora at 1 mg/ml by agar diffusion assay. Format: functional, organism-based. An outline of the steps: as §2
For another data set, the system named is [Chlorella] fusca. Description: Antialgal activity against Chlorella fusca at 1 mg/ml by agar diffusion assay. Format: functional, organism-based. To be noted: Scenedesmus fuscus. An outline of the steps: as §2
Data set [6] has as its target Prostaglandin G/H synthase 1 (Homo sapiens) (UniProt P23219). Description: Inhibition of COX1 at 100 uM. An outline of the steps:
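COX-1 enzymatic activity used as a marker of tumour promotion. Compounds tested at 100 µM.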

Data set [7] has as its system Radical scavenging activity. Put plainly: Antioxidant activity assessed as DPPH radical scavenging activity up to 250 uM. Format: functional.
The target of data set [8] is T2, Quinone oxidoreductase (Mus musculus) (UniProt P47199).
T2 sequence (whole entry): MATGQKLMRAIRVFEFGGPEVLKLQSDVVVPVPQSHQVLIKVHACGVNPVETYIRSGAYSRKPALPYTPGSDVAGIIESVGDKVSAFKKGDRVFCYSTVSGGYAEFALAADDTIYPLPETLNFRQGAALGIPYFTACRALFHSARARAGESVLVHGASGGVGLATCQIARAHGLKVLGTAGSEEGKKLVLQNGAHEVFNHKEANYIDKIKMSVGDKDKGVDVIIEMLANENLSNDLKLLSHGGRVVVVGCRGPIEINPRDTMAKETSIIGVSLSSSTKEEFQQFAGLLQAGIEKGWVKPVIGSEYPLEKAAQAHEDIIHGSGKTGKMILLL
Put plainly: Ratio of compound to sulforaphane level required to double NADPH-quinone reductase activity in mouse Hepa-1c1c7 cells. It is filed as cell-based.

pIC50: −log10 of the molar value. The source made the active and inactive calls. The calls are words filed in the database; no cut-off is given here.

Prostaglandin G/H synthase 1 (Homo sapiens), sequence (P23219 whole entry): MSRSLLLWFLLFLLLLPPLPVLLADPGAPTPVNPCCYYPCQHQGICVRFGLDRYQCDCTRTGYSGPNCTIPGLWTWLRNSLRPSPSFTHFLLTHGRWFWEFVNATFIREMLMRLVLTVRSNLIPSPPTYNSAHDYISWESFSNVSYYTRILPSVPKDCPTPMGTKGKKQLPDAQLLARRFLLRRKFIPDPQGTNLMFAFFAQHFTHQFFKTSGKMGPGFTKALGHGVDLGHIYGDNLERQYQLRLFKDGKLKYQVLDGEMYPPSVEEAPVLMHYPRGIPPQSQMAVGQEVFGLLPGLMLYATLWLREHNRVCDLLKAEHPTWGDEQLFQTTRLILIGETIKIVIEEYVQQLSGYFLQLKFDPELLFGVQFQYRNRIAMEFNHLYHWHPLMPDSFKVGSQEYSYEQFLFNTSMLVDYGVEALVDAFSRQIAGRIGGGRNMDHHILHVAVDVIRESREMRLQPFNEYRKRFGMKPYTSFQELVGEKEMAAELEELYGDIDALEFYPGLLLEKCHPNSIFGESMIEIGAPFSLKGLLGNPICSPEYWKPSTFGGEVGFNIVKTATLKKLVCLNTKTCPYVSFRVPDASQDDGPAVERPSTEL

On to `Cc1c(C)c2c(c(C)c1O)CCC(C)(C(=O)O)O2` (stereo not drawn), for which, in [1], the result was Active.

With `Cc1cc(O)c2c(c1-c1ccc3c(c1O)C(=O)C[C@](C)([C@@H]1OC(=O)C[C@@H]1C)O3)O[C@](C)([C@@H]1OC(=O)C[C@H]1O)CC2=O` [MONODICTYOCHROMONE A], the pIC50 (commonly the negative decadic logarithm of the IC50, by convention in mol/L) was 5.28 in data set [2], below 4.30 in [3] and 4.61 on Aromatase. In addition, the Activity entry (in data set [2]; at Aromatase) was “Dose-dependent effect” each time. Besides, the outcome (in data set [4]; in the data set on Priestia megaterium; with Escherichia coli; with Microbotryum violaceum; in the data set on Aspergillus ruber; in the data set on Mycotypha microspora) was inactive. Also, the result in data set [Chlorella] fusca and in [7] was inactive. Also, the outcome in [5] was Active. Moreover, the inhibition (in general, the percentage by which the read-out fell short of the control) in data set [6] is below 50%. Also, the Ratio in data set [8] stood at 100.

On to `Cc1cc2c(c(O)c1-c1ccc3c(c1O)C(=O)C[C@](C)([C@@H]1OC(=O)C[C@@H]1C)O3)C(=O)C[C@@](C)([C@@H]1OC(=O)C[C@H]1O)O2` [MONODICTYOCHROMONE B], for which the pIC50 in data set [2] is 5.12; in [3] it was below 4.30; at Aromatase, 4.78. For the same compound, the Activity entry (in data set [2]; at Aromatase) was “Dose-dependent effect” throughout. Besides, the result (in [4]; with Priestia megaterium; with Escherichia coli; in the data set with Microbotryum violaceum; with Aspergillus ruber; with Mycotypha microspora) was inactive. In addition, the result in [Chlorella] fusca and in data set [7] was inactive. Also, in [5], the outcome was Active. Further, in data set [6], the inhibition is below 50%. Moreover, the Ratio in data set [8] is 100.
